In brackets after ≈: the same amount, converted by molar mass.
What was measured:
[1] = DPPH free radical scavenging assay; conditions: at 75 μg mL^−1
Procedure, shortened: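 Test samples were mixed with 3.0 mL of 0.1 mM DPPH in methanol, shaken vigorously, and held 30 min at room temperature in the dark. Absorbance was read at 515 nm and % scavenging calculated. BHT was the positive control and methanol the negative control.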

[2] = target: β-glucosidase; assay: β-Glucosidase inhibition assay; format: biochemical; conditions: for β-glucosidase inhibition: at 100 μg mL^−1
[3] = test system: rat intestinal α-glucosidase; assay: α-Glucosidase inhibition assay; format: biochemical; conditions: for α-glucosidase inhibition: at 100 μg mL^−1
[4] = Solubility studies of nano-curcumin in water; format: physicochemical; conditions: deionized water
Procedure, shortened: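 Each test sample was stirred in 30 mL deionized water at room temperature for 24 h to make a saturated solution. Undissolved particles were removed by centrifugation, and the liquid was filtered through a PTFE membrane. The filtrate was diluted with an equal volume of deionized water, and dissolved curcumin was quantified by UV/Vis absorbance at 422 nm.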

[5] = target: T1, α-amylase (Sus scrofa, UniProt P00690); assay: α-Amylase inhibitory assay; format: biochemical; conditions: at 100 μg mL^−1
T1 sequence (P00690 16-511): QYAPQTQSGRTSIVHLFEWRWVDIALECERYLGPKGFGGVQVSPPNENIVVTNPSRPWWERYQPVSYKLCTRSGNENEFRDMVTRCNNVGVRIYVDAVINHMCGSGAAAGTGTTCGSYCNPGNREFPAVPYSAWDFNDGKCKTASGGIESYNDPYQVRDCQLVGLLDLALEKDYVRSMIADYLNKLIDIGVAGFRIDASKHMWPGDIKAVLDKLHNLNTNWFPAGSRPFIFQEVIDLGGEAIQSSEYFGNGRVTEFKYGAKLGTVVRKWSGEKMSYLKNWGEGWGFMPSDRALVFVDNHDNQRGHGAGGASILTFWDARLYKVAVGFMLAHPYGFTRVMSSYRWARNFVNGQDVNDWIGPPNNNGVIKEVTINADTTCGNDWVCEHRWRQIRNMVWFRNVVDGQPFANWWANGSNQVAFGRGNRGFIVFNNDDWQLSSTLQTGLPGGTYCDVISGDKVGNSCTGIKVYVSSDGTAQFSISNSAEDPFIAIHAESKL

Compound	DPPH free radical scavenging activity [1] [%]	IC50, mean ± SD, β-Glucosidase [2] [µg/mL]	β-glucosidase inhibition [2] [%]	α-glucosidase inhibition [3] [%]	solubility at 24 h [4] [µg/mL]	solubility thermodynamic at 24 h ([4]; water, thermodynamic from solid) [µM]	α-amylase inhibition [5] [%]	IC50, mean ± SD, α-Glucosidase [3] [µg/mL]
Cc1cc(C(C)(C)C)c(O)c(C(C)(C)C)c1 [BHT, Butylated hydroxytoluene]	50.48 ± 1.11	–	–	–	–	–	–	–
COc1cc(/C=C/C(=O)CC(=O)/C=C/c2ccc(O)c(OC)c2)ccc1O [Curcumin, diferuloylmethane]	45.63 ± 0.78	51.92 ± 0.14 (≈ 141 µM)	50.38 ± 0.11	47.87 ± 0.31	0.98 (≈ 2.66 µM)	2.68 (≈ 0.987 µg/mL)	–	–
C[C@H]1O[C@H](O[C@H]2[C@H](O)[C@@H](O)[C@@H](O[C@H]3[C@H](O)[C@@H](O)C(O)O[C@@H]3CO)O[C@@H]2CO)[C@H](O)[C@@H](O)[C@@H]1N[C@H]1C=C(CO)[C@@H](O)[C@H](O)[C@H]1O (stereo partly drawn) [Acarbose, acarbose]	–	45.55 ± 0.21 (≈ 70.6 µM)	66.05 ± 0.47	66.04 ± 0.18	–	–	68.74 ± 0.28	45.76 ± 0.13 (≈ 70.9 µM)

From PMC10363772 (RSC Advances, 2023)
